Read-outs that look alike come from different tables or passages of the source.
Assays:
[1] = tested on: HEV RNA replication; experiment: HEV/NanoLuc luciferase; format: cell-based; conditions: Hepatitis E virus, PLC-PRF-5, 72 h, read-out: EC50 HEV
How it was run: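 HEV replicon RNA was electroporated into PLC/PRF/5 cells, which were plated at 2.5×10^4 per well in triplicate. Cells were treated with several concentrations of test compound for 72 h, and NanoLuc was read by Nano-Glo. Signal was taken relative to untreated cells (100%), mean±SD of triplicates, and EC50 was derived.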

[2] = tested on: HuH-7; conditions: read-out: CC50 HCV (HuH-7), HuH-7 cell-derived assays, cited from earlier work
[3] = Cell count after trypan blue dye treatment; format: cell-based; conditions: human, HepG2/NTCP cells
[4] = tested on: HBV; experiment: HBV replication assay; format: cell-based; conditions: Hepatitis B virus, HepG2, read-out: EC50 HBV
How it was run: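 Inoculum was HBV from HepG2.2.15 supernatant, given at 1000 genome equivalents/cell in medium with 4% PEG8000 and 2% DMSO for 24 h. Medium was then replaced and cells were cultured 8 days. Cellular DNA was extracted and HBV DNA quantified by real-time qPCR. Results were taken relative to untreated cells (100%), mean±SD of triplicates.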

[5] = tested on: HBV/NL virus entry; experiment: HBV/NL reporter assay, entry step; format: cell-based, hepatitis B virus; conditions: HBV/NL-infected HepG2/NTCPmyc cells, NL activity
How it was run: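 Reporter HBV/NL virus came from supernatant of HepG2 cells cotransfected with pUC1.2HBV/NL and pUC1.2HBVΔε. HepG2/NTCPmyc cells were infected at 10–100 genome equivalents with 4% PEG8000 and 2% DMSO overnight, with test compound applied per the entry-step schedule. NanoLuc activity was read with Nano-Glo, relative to untreated cells (100%), mean±SD of triplicates. P was computed vs. untreated.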

[6] = tested on: JEV RNA replication; experiment: JEV replicon Firefly luciferase; format: cell-based; conditions: Japanese encephalitis virus, 72 h, read-out: EC50 JEV
How it was run: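 JEV replicon cells (BHKMuarPACLuc rep, maintained with puromycin 10 μg/ml) were seeded at 1×10^5 per well in triplicate. They were treated with several concentrations of test compound for 72 h, then firefly luciferase was measured. Activity was expressed relative to untreated cells (100%), mean±SD of triplicates, and EC50 was derived.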

[7] = tested on: DENV RNA replication; experiment: DENV/Gaussia luciferase; format: cell-based; conditions: Dengue virus, BHK-21, 72 h, read-out: EC50 DENV
How it was run: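 BHK-21 cells were seeded at 1×10^4 per well in triplicate and transfected with the DENV replicon plasmid DGL2. At 24 h post-transfection they were treated with several concentrations of test compound for 72 h, then Gaussia luciferase was measured. Signal was expressed relative to untreated cells (100%), mean±SD of triplicates, and EC50 was derived.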

[8] = compared with N-89; ref [3]; cited from earlier work
[9] = tested on: HBV/NL, covalently closed circular DNA formation to translation of viral mRNAs; experiment: HBV/NL reporter assay, after entry to translation steps; format: cell-based, hepatitis B virus; conditions: HBV/NL-infected HepG2/NTCPmyc cells, NL activity
[10] = tested on: HCV RNA replication; conditions: read-out: EC50 HCV (HuH-7), HuH-7 cell-derived assays, cited from earlier work
[11] = tested on: HCV RNA replication; conditions: read-out: EC50 HCV (Li23), Li23 cell-derived assays, cited from earlier work
[12] = CellTiter 96 AQueous one solution cell proliferation assay; format: cell-based; conditions: human, PLC/PRF/5 cells
How it was run: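 PLC/PRF/5 cells seeded at 2.5×10^4 per well in triplicate and exposed to several concentrations of test compound for 72 h. Viability was read by the CellTiter 96 AQueous one solution assay. Values were taken relative to untreated cells (100%), given as mean±SD of triplicates, and CC50 was derived from the curves.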

[13] = tested on: Li23; conditions: read-out: CC50 HCV (Li23), Li23 cell-derived assays, cited from earlier work

## OCCCCCCC1COOC2(CCCCCCCCCCC2)OOC1 [N-251, 6-(1,2,6,7-tetraoxaspiro[7.11]nonadec-4-yl)hexan-1-ol]
[1]
  EC50: 13 µM
[2]; ref Ueda et al. [4]
  CC50: 0.49 to 3.8 µM
[3]
  CC50 at 9 days: 16 µM
[4]
  EC50: 1.9 µM
[5]
  Effect on the process of virus entry: did not prevent the process of virus entry
[6]
  EC50: 15 µM
[7]
  EC50: 6.5 µM
[8]
  Water solubility: higher water solubility than N-89
[9]
  Effect on the process of covalently closed circular DNA formation to translation of viral mRNAs: not inhibited
[10]; ref Ueda et al. [4]
  EC50: 0.14 to 0.98 µM
[11]; ref Ueda et al. [4]
  EC50: 0.059 to 0.29 µM
[12]
  CC50 at 72 h: 56 µM
[13]; ref Ueda et al. [4]
  CC50: 1.1 to 2.8 µM

## NC(=O)c1ncn([C@@H]2O[C@H](CO)[C@@H](O)[C@H]2O)n1 [RBV, Ribavirin, reference compound]
[1]
  EC50: 19 µM
[2]; ref Mori et al. [16]
  CC50: > 100 µM
[3]
  CC50 at 9 days: > 100 µM
[4]
  EC50: > 100 µM
[6]
  EC50: 22 µM
[7]
  EC50: 15 µM
[10]; ref Mori et al. [16]
  EC50: > 100 µM
[11]; ref Mori et al. [16]
  EC50: 8.7 to 15.9 µM
[12]
  CC50 at 72 h: > 100 µM
[13]; ref Mori et al. [16]
  CC50: > 100 µM

From PMC6047365 (Biochemistry and Biophysics Reports, 2018)
